Screens (PubChem BioAssay)
The entries come from a sample that favours hits as a whole.
CTSL1 counter = Fasciola hepatica cathepsin L1 inhibitors, primary screen, counter-screen for PFM18AAP inhibitor project, biochemical, QFRET, fluorogenic peptide substrate; recombinant F. hepatica cathepsin L1, Z-Leu-Arg-MCA fluorescence; inhibition, % at 5.96 µM; hit rate 0.49% among 300,000; AID 1906, 2009;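 active means inhibition above the mean of all tested compounds plus 3 SD, set per screening campaign, cut at about 17% in these data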;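 further: 0% = plate median of test compound wells and 100% = 1 µM Z-Phe-Ala-diazomethylketone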
UPR CHOP act = activators of apoptotic CHOP UPR arm, primary screen, cell-based, CHO-CHOP luciferase reporter, luminescence, uHTS; UPR activation; percent of tunicamycin response over DMSO baseline; activation, % at 10 µM; hit rate 0.34% among 330,000; AID 449763, 2010;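 active means at 10 µM dose, activation of 40% or more, normalized to positive control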;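 further: 100% = tunicamycin at 10 µg/mL and 0% = DMSO alone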
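Test system: CHO-CHOP cells, stable luciferase reporter of PERK-eIF2a-CHOP signalling | Quantity: 500 CHO-CHOP cells per well | Buffer or medium: F12 plus 10% serum | Compound dosing: 10 µM single point, 0.5% DMSO | Schedule: 6 h compound treatment, 37 °C | Signal: Luciferase luminescence | Control set: Tunicamycin high control, DMSO low control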
CHOP inhibitor = inhibitors of CHOP promoter induction, primary screen, cell-based, unfolded protein response, luciferase reporter | hit rate 3.8% among 220,000 | CHO-K1 CHOP-promoter luciferase, tunicamycin-induced, 15-18 h | inhibition, % at 10 µM | AID 2732, 2010;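 active means compounds that reduced the stress-induced luciferase reporter signal by more than about 70% of percent inhibition, limit read from the data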;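 further: 0% = tunicamycin plus vehicle and 100% = wells without tunicamycin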
UPR XBP1 act = activators of adaptive XBP1 UPR arm, primary screen, cell-based, CHO-XBP1 luciferase reporter, luminescence, uHTS; IRE1-XBP1 UPR activation; percent of tunicamycin response, DMSO as zero; activation, % at 20 µM; hit rate 0.33% among 330,000;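 active means versus positive control, 20 µM dose yields 30% or more activation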;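 further: 100% = tunicamycin at 10 µg/mL and 0% = DMSO only wells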
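Material: CHO-XBP1 cells stably carrying IRE1-XBP1-driven luciferase reporter / Amount: 1000 cells per well / Compound: 20 µM, 1% DMSO / Times: 6 h treatment, 37 °C / Detection: luciferase luminescence / Measure: % activation of reporter signal versus tunicamycin and DMSO controls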
UCH37 inh = inhibitors of human UCH37 deubiquitinase, primary screen, biochemical, Ub-AMC cleavage, fluorescence. Ubiquitin carboxyl-terminal hydrolase isozyme L5 (Homo sapiens), Q9Y5K5. hit rate 0.33% among 330,000. purified proteasome/UCH37. inhibition, % (no concentration beside the values). AID 588478, 2011;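 active means mean inhibition over replicate wells above about 20%, limit read from the data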;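 further: 0% = compound-free wells with enzyme and 100% = wells lacking proteasome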
Target sequence (Q9Y5K5 whole entry, looked up): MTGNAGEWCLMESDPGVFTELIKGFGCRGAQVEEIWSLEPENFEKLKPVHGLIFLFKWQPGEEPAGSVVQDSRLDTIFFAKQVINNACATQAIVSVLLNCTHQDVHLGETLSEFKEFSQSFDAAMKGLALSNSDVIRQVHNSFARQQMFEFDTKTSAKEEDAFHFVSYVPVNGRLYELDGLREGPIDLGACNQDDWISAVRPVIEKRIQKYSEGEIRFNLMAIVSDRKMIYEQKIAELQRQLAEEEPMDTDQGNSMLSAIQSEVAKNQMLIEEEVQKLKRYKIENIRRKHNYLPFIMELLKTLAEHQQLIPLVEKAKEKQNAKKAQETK
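assay system = human UCH37 enzyme supplied as purified proteasome complex | amount = proteasome at 0.15 nM in the dispensed enzyme solution | schedule = 30 min compound-proteasome preincubation then 25 min substrate reaction, room temperature | measured by = fluorescence, ex 355 nm, em 460 nm | benchmarks = no-proteasome wells (full inhibition) and compound-free wells (no inhibition)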
* hit, by the source's call; i = inactive; · = no result shown.

SMILES	CTSL1 counter	UPR CHOP act	CHOP inhibitor	UPR XBP1 act	UCH37 inh
C#CCOc1c(Cl)cc(/C=N/NC(N)=S)cc1OCC	80*	6	-20	3	·
CC(C)Nc1ccc(C(CC(N)=O)NC(=O)Cc2cccc3ccccc23)cc1[N+](=O)[O-] (stereo unspecified)	0	1	-1	-5	4
Cc1ccc(N=C2NC(=O)/C(=C/c3cn(C)c4ccccc34)S2)cc1C	2	·	76*	·	5
CCCc1cc(=O)[nH]c(Nc2ccc(OC)c(Cl)c2)n1	-2	-2	78*	-1	6
CNC(=S)N=Nc1c(O)[nH]c2ccc(C(C)C)cc12	-4	·	93*	·	7
Nc1nnnn1CC(=O)NN=Cc1cc([N+](=O)[O-])ccc1O	·	·	·	·	7
COc1ccc2c(c1)C(C)=CC(C)(C)N2S(=O)(=O)c1ccc(C)cc1	-4	0	-14	24	23*
CC1(C)Cc2c(c(N3CCOCC3)nc3sc4c(NCc5ccco5)nnnc4c23)CS1	1	-3	-8	9	2
CC(/C=N/Nc1nc(N2CCCCC2)nc(N2CCCCC2)n1)=C\c1ccccc1	5	0	73*	-2	·
Cc1nc(N2CCCCC2C)c2c(C)c(C(=O)Nc3cccc(C(F)(F)F)c3)sc2n1 (stereo unspecified)	3	1	80*	4	-70
Fc1ccc(CSc2nnc(Cc3sc(-c4ccccc4)nc3-c3ccccc3)o2)cc1	0	-2	40	-3	2
O=C(NN=Cc1ccccc1F)c1ccc(COc2ccccc2Cl)o1	·	·	·	·	1
CCOc1ccc(-c2nnc(SCC(=O)Nc3cc(C)on3)o2)cc1	1	-5	77*	-3	2
CCOc1ccc(Cn2nnc(C(=O)Nc3cc(C)cc(C)c3)c2N)cc1	0	1	75*	0	1
CCCN(CC(=O)Nc1ccc(NC(C)=O)cc1)CC(=O)Nc1ccc(F)c(F)c1F	4	0	·	-2	5
O=c1cc(CN2CCN(c3ccccc3F)CC2)c2cc(O)c(-c3ccccc3)cc2o1	2	5	-12	2	5
COC(=O)/C(=C\c1ccc(O)cc1)c1nc2ccccc2[nH]1	-1	2	-7	4	1
C=CCn1c(CSc2nnc(-c3ccccc3)n2C)n[nH]c1=S	28*	-1	8	-2	0
O=C(CN1CCOCC1)NN=Cc1ccc(C(=O)O)cc1	·	·	·	·	-1
CCCc1cc(=O)[nH]c(Nc2ccc(Cl)cc2)n1	4	-1	11	-5	1
CC(C)Oc1cccc(C(=O)Nc2ccccc2N2CCOCC2)c1	-2	1	74*	0	-1
O=C1C2C(c3ccccc3)=NN(c3ccccc3)C2C(=O)N1c1ccccc1 (stereo unspecified)	1	0	73*	0	i
CCOC(=O)Cc1csc(NN=Cc2ccc(N(C)C)cc2)n1	·	·	·	·	-6
O=C1CN(C(=O)Cn2ncc(Cl)c(Cl)c2=O)c2ccccc2N1	·	·	92*	·	4
Clc1ccc(-n2ncc3c(N4CCCCCC4)ncnc32)cc1	0	-10	84*	-9	8
SMILES	CTSL1 counter	UPR CHOP act	CHOP inhibitor	UPR XBP1 act	UCH37 inh
COc1ccc(Cl)c(N2CCN(CCCNC(=O)Nc3ccc(C)cc3)CC2)c1	0	-4	83*	-4	4
CNc1oc(-c2ccccc2Cl)nc1P(=O)(c1ccccc1)c1ccccc1	4	0	80*	-3	-13
O=C(O)c1cc([N+](=O)[O-])c(Sc2nc3ccccc3[nH]2)c([N+](=O)[O-])c1	3	-1	·	-4	5
COc1ccc(Cn2c(=O)[nH]c3cc(C(=O)N4CCN(Cc5ccccc5)CC4)ccc3c2=O)cc1	-1	-3	72*	-3	1
Cc1ccsc1-c1nc(CSCC(=O)NCc2ccc3c(c2)OCO3)c(C)o1	4	1	81*	0	2
O=C(NN=Cc1ccc([N+](=O)[O-])o1)C(O)c1ccccc1 (stereo unspecified)	·	·	·	·	13
COc1ccc(NCC(=O)NN=C(C)c2cc3ccccc3o2)cc1	·	·	·	·	0
Clc1ccc(-c2nnnn2-c2ccc(Cl)c(Cl)c2)cc1Cl	3	-3	83*	0	-1
CC1(C)CC2CC(C)(CN2C(=O)COC(=O)CNC(=O)c2ccc(Cl)c(Cl)c2)C1 (stereo unspecified)	27*	8	29	-1	3
O=C1C2C3C=CC(CC3)C2C(=O)N1/N=C/c1ccccc1O (stereo unspecified)	2	8	-1	0	·
COc1cc(/C=C2\C(=O)NN(c3ccccc3)C2=O)cc([N+](=O)[O-])c1O	4	-2	-9	-2	21*
Cc1nn(C)cc1C=NNC(=O)C(C)(C)Oc1ccc(Cl)cc1	·	·	·	·	3
O=C(COc1cccc2ccccc12)N1c2ccccc2CCc2ccccc21	3	1	74*	3	-1
COC(=O)c1ccc(Oc2cc(C)nc(NCc3ccccc3)n2)cc1	1	-3	12	-2	-1
CC(=O)N1c2ccccc2C(=O)C1N1CCCCC1 (stereo unspecified)	21*	-1	-8	-2	5
Cc1nc([N+](=O)[O-])c(Br)n1CC(=O)c1ccccc1	1	5	-97	-2	6
CC(=NNC(=O)c1nnn(-c2nonc2N)c1CSc1ccccc1)c1ccco1	·	·	·	·	4
O=C(COc1ccccc1-c1ccccc1)N/N=C/c1ccccn1	-3	-1	77*	3	·
CC(=O)C1=C(C)NC(=O)NC1c1ccccc1OCC(=O)NCCc1ccccc1 (stereo unspecified)	1	1	16	0	3
Cc1ccnc(NC(=O)Cn2c(=O)oc3cc(S(=O)(=O)N4CCCC4)ccc32)c1	-3	-1	·	-1	2
Cc1ccc(NC2=C(Cl)C(=O)OC2OC(=O)c2ccco2)c(C)c1 (stereo unspecified)	48*	1	-11	2	·
CC(C)CCNC(=O)NC(=O)CSc1nnc(-c2ccccc2Br)o1	-1	-1	87*	-2	5
CNC(=O)C(Sc1ccccc1)c1ccccc1 (stereo unspecified)	-4	0	23	2	1
CCCCCCC1CC(C)(C(C)=NNC(N)=O)OC1=O (stereo unspecified)	·	·	·	·	1
Cc1oc2ccc(O)cc2c1C(=O)c1ccc(Cl)cc1	10	6	71*	6	4
SMILES	CTSL1 counter	UPR CHOP act	CHOP inhibitor	UPR XBP1 act	UCH37 inh
Cc1ccc(S(=O)(=O)N(C)C)cc1NC(=O)c1ccc2ccccc2n1	0	1	-9	5	-1
O=S(=O)(c1ccc(Cl)c(NC(=S)NN=Cc2c(F)cccc2F)c1)N1CCOCC1	·	·	·	·	2
CCOc1cc(C=NNC(=O)CN2CCCCC2)ccc1O	·	·	·	·	-1
c1ccc(Nc2nc(CSc3ncn[nH]3)cs2)cc1	35*	4	-27	2	1
Cc1cc(C)nc(SCc2ccc(C(=O)NNC(=O)Nc3cccc(Cl)c3)cc2)n1	-7	·	96*	·	2
CC(=O)c1nn(-c2cccc(Br)c2)cc1C(=O)c1ccccc1	-2	0	74*	2	4
CCOc1ccc(C2c3c(oc4ccccc4c3=O)C(=O)N2CCCN2CCOCC2)cc1 (stereo unspecified)	0	-1	22	-4	-1
